Consider 13 compounds from ChEMBL document CHEMBL1667819, “Aminopyridinecarboxamide-based inhaled IKK-2 inhibitors for asthma and COPD: Structure-activity relationship” (Bioorg Med Chem, 2011).

What is called IC50 is the concentration that inhibits the measured activity by half. The half-life is the time needed for the level to fall by half in the phase considered.

In series [1] the test system is PBMC. As to the kind of experiment: Inhibition of LPS-stimulated TNFalpha release in human PBMC. Format: functional, cell-based. The method, boiled down: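 PBMC were Ficoll-isolated from heparinized blood of healthy donors and plated at 2.5 × 10⁵ cells/well in RPMI 1640 with 5% FBS and penicillin–streptomycin. Cells were preincubated with compound for 1 h, then stimulated with LPS (20 ng/ml) for 16 h. Supernatant TNFα was measured by ELISA, and IC50 is the mean of ≥3 experiments.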

The target of series [2] is T1, Inhibitor of nuclear factor kappa-B kinase subunit beta (Homo sapiens, UniProt O14920).
T1 sequence (O14920 whole entry): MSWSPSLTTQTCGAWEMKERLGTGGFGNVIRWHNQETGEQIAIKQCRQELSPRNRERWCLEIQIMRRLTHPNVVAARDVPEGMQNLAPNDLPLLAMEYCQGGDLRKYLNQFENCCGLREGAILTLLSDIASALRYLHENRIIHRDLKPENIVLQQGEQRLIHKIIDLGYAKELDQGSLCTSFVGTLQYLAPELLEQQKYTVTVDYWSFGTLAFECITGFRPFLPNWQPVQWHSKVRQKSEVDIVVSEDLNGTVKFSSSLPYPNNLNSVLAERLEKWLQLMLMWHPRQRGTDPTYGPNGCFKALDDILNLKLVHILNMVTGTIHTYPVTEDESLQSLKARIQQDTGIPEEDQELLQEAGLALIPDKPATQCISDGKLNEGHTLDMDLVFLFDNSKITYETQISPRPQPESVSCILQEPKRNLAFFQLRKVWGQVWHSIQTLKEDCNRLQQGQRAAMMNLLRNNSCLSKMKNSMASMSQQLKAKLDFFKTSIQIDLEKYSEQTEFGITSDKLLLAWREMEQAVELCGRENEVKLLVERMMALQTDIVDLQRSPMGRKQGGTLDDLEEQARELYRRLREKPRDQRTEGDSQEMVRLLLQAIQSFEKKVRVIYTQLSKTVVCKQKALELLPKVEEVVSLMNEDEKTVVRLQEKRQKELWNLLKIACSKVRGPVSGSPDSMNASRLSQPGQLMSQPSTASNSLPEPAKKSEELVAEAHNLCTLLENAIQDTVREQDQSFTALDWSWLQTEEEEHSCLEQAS
The experiment in a line: Inhibition of human recombinant IKK2.

The target of series [3] is Voltage-gated inwardly rectifying potassium channel KCNH2 (Homo sapiens, UniProt Q12809). The experiment in a line: Displacement of dofetilide from human ERG transfected in HEK293 cells by fluorescence polarization assay. The method, boiled down: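 Competition binding used membranes from HEK-293 cells transfected with hERG. Test compound competed with Cy3B-tagged N-desmethyl dofetilide for channel binding, with fluorescence polarization read-out. Values are given as % of effect.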
Sequence of Voltage-gated inwardly rectifying potassium channel KCNH2 (Q12809 whole entry): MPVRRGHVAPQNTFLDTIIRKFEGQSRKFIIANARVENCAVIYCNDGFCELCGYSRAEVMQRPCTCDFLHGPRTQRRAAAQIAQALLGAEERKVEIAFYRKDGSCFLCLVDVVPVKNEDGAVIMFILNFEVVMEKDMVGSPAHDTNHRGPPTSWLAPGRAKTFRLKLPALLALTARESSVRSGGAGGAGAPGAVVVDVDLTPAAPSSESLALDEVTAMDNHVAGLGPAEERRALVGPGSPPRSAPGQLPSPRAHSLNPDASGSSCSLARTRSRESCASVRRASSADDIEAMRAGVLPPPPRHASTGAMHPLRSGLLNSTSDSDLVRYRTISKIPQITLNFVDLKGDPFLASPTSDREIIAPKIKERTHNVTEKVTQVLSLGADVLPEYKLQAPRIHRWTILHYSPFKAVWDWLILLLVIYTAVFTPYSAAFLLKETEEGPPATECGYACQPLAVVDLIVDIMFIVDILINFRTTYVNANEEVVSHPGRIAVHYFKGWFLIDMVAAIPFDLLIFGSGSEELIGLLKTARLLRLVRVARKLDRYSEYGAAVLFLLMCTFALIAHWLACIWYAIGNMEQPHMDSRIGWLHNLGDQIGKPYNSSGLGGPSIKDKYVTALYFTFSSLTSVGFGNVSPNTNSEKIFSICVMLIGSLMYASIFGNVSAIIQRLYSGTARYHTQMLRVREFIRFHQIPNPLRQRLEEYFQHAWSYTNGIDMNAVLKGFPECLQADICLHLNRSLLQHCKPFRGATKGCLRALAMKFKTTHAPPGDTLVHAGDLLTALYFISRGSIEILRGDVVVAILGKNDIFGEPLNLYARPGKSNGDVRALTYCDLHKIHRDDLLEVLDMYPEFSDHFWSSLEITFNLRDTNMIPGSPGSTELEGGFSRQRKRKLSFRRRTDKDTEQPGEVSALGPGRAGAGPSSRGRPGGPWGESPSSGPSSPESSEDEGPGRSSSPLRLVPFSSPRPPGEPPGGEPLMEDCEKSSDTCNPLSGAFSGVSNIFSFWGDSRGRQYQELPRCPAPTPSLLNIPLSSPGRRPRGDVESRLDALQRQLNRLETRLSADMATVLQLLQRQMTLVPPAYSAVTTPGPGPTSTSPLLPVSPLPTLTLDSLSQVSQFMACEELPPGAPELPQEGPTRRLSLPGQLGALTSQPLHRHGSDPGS
In general terms: In fluorescence polarisation assays a small probe gives low polarisation when free and higher when bound to something large.

Series [4] deals with T2, Inhibitor of nuclear factor kappa-B kinase subunit beta (Homo sapiens) (UniProt O14920).
T2 sequence (whole entry): T1 sequence (O14920 whole entry)
As to the kind of experiment: Binding affinity to human IKK2 in PBMC assessed as half life by cell-based assay. The method in brief: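 Cryopreserved PBMC were thawed and plated, then exposed to compound for 1 h. Compound was removed by four spin-and-aspirate washes, and an unwashed plate served as control. Loss of inhibition after washout gave the cellular half-life.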

For series [5], the target named is T2, Inhibitor of nuclear factor kappa-B kinase subunit beta (Homo sapiens). As to the kind of experiment: Binding affinity to human recombinant IKK2 assessed as half life.
The nature of series [6]: Half life in human liver microsomes.

Bounds are passed on as bounds.

`CCOC(=O)Cn1cc(CN2CCN(c3cc(C(=O)Nc4ccc5c(c4)-c4c(c(C(N)=O)nn4-c4ccc(F)cc4)CC5)c(Cl)cn3)CC2)cn1`: the IC50 in series [1] was 6 nM; in series [2], 1 nM. Besides, in series [3], the “inhibition (INH)” value was 95%. The T1/2 in series [4] was above 4 h; in series [5], 5 h. The compound further returned a half-life in series [6] (liver microsomes) of 3 min.
As to `CNC(=O)Cn1cc(CN2CCN(c3cc(C(=O)Nc4ccc5c(c4)-c4c(c(C(N)=O)nn4-c4ccc(F)cc4)CC5)c(Cl)cn3)CC2)cn1`, the 50% inhibitory concentration (IC50) in series [1] was 15 nM; in series [2] it was 1.4 nM. Moreover, the “inhibition (INH)” value in series [3] is on record as 57%. The figures for the T1/2 in series [4] and in series [5] were above 4 h and 6 h, respectively. The compound also showed a half-life in series [6] (liver microsomes) of 13 min.
For `COCCNC(=O)Cn1cc(CN2CCN(c3cc(C(=O)Nc4ccc5c(c4)-c4c(c(C(N)=O)nn4-c4ccc(F)cc4)CC5)c(Cl)cn3)CC2)cn1`, the IC50 turned out to be 10 nM in series [1] and 1.3 nM in series [2]. The “inhibition (INH)” value in series [3] is listed as 58%. Besides, the values for the T1/2 in series [4] and in series [5] were above 4 h and 6 h, respectively. Also, the half-life in series [6] (liver microsomes) came to 3 min.
For the compound `NC(=O)Cn1cc(CN2CCN(c3cc(C(=O)Nc4ccc5c(c4)-c4c(c(C(N)=O)nn4-c4ccc(F)cc4)CC5)c(Cl)cn3)CC2)cn1`, the results for the concentration for half-maximal inhibition (IC50) in series [1] and in series [2] were 7 nM and 0.9 nM, respectively. Moreover, in series [3], the “inhibition (INH)” value is 38%. For the same compound, the results for the T1/2 in series [4] and in series [5] were below 4 h and 5 h, respectively. Also, the half-life in series [6] (liver microsomes) came to 58 min.
In the case of `COCCOCCCn1cc(CN2CCN(c3cc(C(=O)Nc4ccc5c(c4)-c4c(c(C(N)=O)nn4-c4ccc(F)cc4)CC5)c(Cl)cn3)CC2)cn1`, the IC50 in series [1] stood at 21 nM; in series [2], 6.6 nM. Besides, the “inhibition (INH)” value in series [3] was 69%. The results for the T1/2 in series [4] and in series [5] were below 4 h and 4 h, respectively. Further, the half-life in series [6] (liver microsomes) was found to be 3 min.
Turning to `NC(=O)c1nn(-c2ccc(F)cc2)c2c1CCc1ccc(NC(=O)c3cc(N4CCN(Cc5cnn(CC(=O)NCCO)c5)CC4)ncc3Cl)cc1-2`, the IC50 in series [1] is 9 nM; in series [2], 1 nM. Besides, the “inhibition (INH)” value in series [3] was determined as 12%. Besides, the results for the T1/2 in series [4] and in series [5] were below 4 h and 5 h, respectively. The half-life in series [6] (microsomes) worked out at 120 min.
For the compound `CSCCNC(=O)Cn1cc(CN2CCN(c3cc(C(=O)Nc4ccc5c(c4)-c4c(c(C(N)=O)nn4-c4ccc(F)cc4)CC5)c(Cl)cn3)CC2)cn1`, the figures for the half-maximal inhibitory concentration (IC50) in series [1] and in series [2] were 10 nM and 2.5 nM, respectively. Further, the “inhibition (INH)” value in series [3] turned out to be 98%. The T1/2 in series [4] and in series [5] was 4 h each time. The half-life in series [6] (liver microsomes) stood at 3 min.
On to `COCCCn1cc(CN2CCN(c3cc(C(=O)Nc4ccc5c(c4)-c4c(c(C(N)=O)nn4-c4ccc(F)cc4)CC5)c(Cl)cn3)CC2)cn1`, for which the IC50 in series [1] came to 16 nM; in series [2], 2.8 nM. For the same compound, the “inhibition (INH)” value in series [3] amounted to 76%. Besides, the T1/2 was above 4 h in series [4] and 4 h in series [5]. Besides, the half-life in series [6] (liver microsomes) worked out at 3 min.
For `CN(C)C(=O)Cn1cc(CN2CCN(c3cc(C(=O)Nc4ccc5c(c4)-c4c(c(C(N)=O)nn4-c4ccc(F)cc4)CC5)c(Cl)cn3)CC2)cn1`, the 50% inhibitory concentration (IC50) was 13 nM in series [1] and 2.3 nM in series [2]. Moreover, the “inhibition (INH)” value in series [3] was found to be 50%. For the same compound, the T1/2 is below 4 h in series [4] and 5 h in series [5]. This compound displayed a half-life in series [6] (liver microsomes) of 8 min.
Regarding `CCOC(=O)Cn1cc(CN2CCN(c3cc(C(=O)Nc4ccc5c(c4)-c4c(c(C(N)=O)nn4-c4cccc(F)c4)CC5)c(Cl)cn3)CC2)cn1`, the IC50 amounted to 9 nM in series [1] and 5 nM in series [2]. For the same compound, the “inhibition (INH)” value in series [3] was 78%. The T1/2 in series [4] was above 4 h; in series [5], 5 h. This compound also came in with a half-life in series [6] (liver microsomes) of 3 min.
In the case of `N#CCCn1cc(CN2CCN(c3cc(C(=O)Nc4ccc5c(c4)-c4c(c(C(N)=O)nn4-c4ccc(F)cc4)CC5)c(Cl)cn3)CC2)cn1`, the IC50 in series [1] worked out at 9 nM; in series [2], 7.6 nM. In series [3], the “inhibition (INH)” value turned out to be 98%. For the same compound, the T1/2 in series [4] was above 4 h; in series [5], 5 h. Also, the half-life in series [6] (liver microsomes) was determined as 6 min.
Consider `NC(=O)c1nn(-c2ccc(F)cc2)c2c1CCc1ccc(NC(=O)c3cc(N4CCN(Cc5cnn(CCCO)c5)CC4)ncc3Cl)cc1-2`, for which the IC50 is 15 nM in series [1] and 2.2 nM in series [2]. In series [3], the “inhibition (INH)” value was 49%. Also, the T1/2 in series [4] was above 4 h; in series [5] it was 5 h. The same compound displayed a half-life in series [6] (microsomes) of 9 min.
With `CCOC(=O)CCn1cc(CN2CCN(c3cc(C(=O)Nc4ccc5c(c4)-c4c(c(C(N)=O)nn4-c4ccc(F)cc4)CC5)c(Cl)cn3)CC2)cn1`, the IC50 worked out at 14 nM in series [1] and 4.7 nM in series [2]. Moreover, the “inhibition (INH)” value in series [3] is listed as 90%. Also, the T1/2 in series [4] was above 4 h; in series [5], 6 h. This compound displayed a half-life in series [6] (liver microsomes) of 3 min.
